Measurements taken from ChEMBL document CHEMBL1165845, “Synthesis and biological evaluation of analogues of a novel inhibitor of beta-amyloid secretion” (J Med Chem, 2010).
Active and inactive are the calls of the source. The calls are words filed in the database; no cut-off is given here.

Key:
H4 [1] = assay: Induction of alpha-secretase-mediated reduction in amyloid beta secretion in human H4 cells expressing wild type betaAPP695 treated with media containing human THLE3 cells incubated with 10 uM compound for 24 hrs […]; assay type: cell-based; design: scale not given: the % may be the effect or the level left; settings: in the assay text read “20 uM” for “10 uM”
H4 [2] = assay: Activation of alpha-secretase in human H4 cells expressing wild type betaAPP695 assessed as increase in sAPPalpha levels at 10 uM after 24 hrs by Western blotting; assay type: cell-based
Summary of the method: (§1)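 H4βAPP695wt cells are switched to serum-free medium 24 h before treatment, then exposed to drug in DMSO or vehicle for 24 h. Conditioned medium gets protease inhibitors and is cleared, with its volume adjusted to lysate protein; sAPPα is probed with 6E10 and sAPPβ with a specific antibody (1:1000), detected by ECL. Lysates in RIPA (20 μg protein) go on 4-20% Bis-Tris gels. Bands are quantified by densitometry.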

H4 [3] = assay: Induction of alpha-secretase-mediated reduction in amyloid beta secretion in human H4 cells expressing wild type betaAPP695 by […] in presence of PKC-inhibitor calphostin C; assay type: cell-based
Summary of the method: (§2)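 H4βAPP695wt cells in serum-free medium receive a PKC inhibitor 30 min before a 24 h drug challenge. Secreted Aβ is measured by ELISA and compared with the respective control for each inhibitor, N = 4.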

H4 [4] = assay: Induction of alpha-secretase-mediated reduction in amyloid beta secretion in human H4 cells expressing wild type betaAPP695 […] in presence of PKC-inhibitor rottlerin; assay type: cell-based; summary of the method: as §2
H4 [5] = assay: Induction of alpha-secretase-mediated reduction in amyloid beta secretion in human H4 cells expressing wild type betaAPP695 assessed as remaining drug activity treated with media containing human THLE3 cells incubated with 10 uM compound for 24 hrs measured 24 hrs after media treatment […]; assay type: cell-based
H4 [6] = assay: Induction of alpha-secretase-mediated amyloid beta lowering activity in human H4 cells expressing wild type betaAPP695 at 1 uM after 24 hrs by ELISA; assay type: cell-based
Summary of the method: (§3)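 Serum-starved H4βAPP695wt cells are treated for 24 h with drug in DMSO (0.02% DMSO vehicle control). Total Aβ in conditioned medium is measured by sandwich ELISA with 6E10 capture and 4G8 detection, normalized to lysate protein by BCA. Cytotoxicity is read as total cell protein. Quadruplicate wells in 1-4 independent experiments give the % decrease versus vehicle.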

H4 [7] = assay: Activation of alpha-secretase in human H4 cells expressing wild type betaAPP695 assessed as increase in sAPPbeta levels at 10 uM after 24 hrs by Western blotting; assay type: cell-based; summary of the method: as §1
H4 [8] = assay: Activation of alpha-secretase in human H4 cells expressing wild type betaAPP695 assessed as increase in alpha-CTF levels at 10 uM after 24 hrs by Western blotting; assay type: cell-based; summary of the method: as §1
H4 [9] = assay: Induction of alpha-secretase-mediated reduction in amyloid beta secretion in human H4 cells expressing wild type betaAPP695 by […] in presence of PKC-inhibitor bisindolyl-maleimide; assay type: cell-based; summary of the method: as §2
H4 [10] = assay: Activation of alpha-secretase in human H4 cells expressing wild type betaAPP695 assessed as increase in ratio of active-ADAM9 to pro-ADAM9 level at 10 uM after 24 hrs by Western blotting; assay type: cell-based
Summary of the method: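 H4βAPP695wt cells are held in serum-free medium for 24 h, then given increasing drug concentrations for 24 h. RIPA lysates (20 μg protein) are immunoblotted with antibodies for ADAM9, ADAM10 and ADAM17, and pro and active forms are quantified by densitometry as an active/pro ratio, N = 3 per group.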

H4 [11] = assay: Increase in alpha-secretase activity in human H4 cell lysate expressing wild type betaAPP695 at 10 uM after 24 hrs by fluorescence method; assay type: cell-based
Summary of the method: (§4)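 H4βAPP695wt cells are treated with drug or vehicle for 24 h, washed in cold PBS and lysed on ice for 10 min. 50 μg lysate protein plus reaction buffer and fluorogenic peptide substrate are incubated 2 h at 37 °C in the dark. Fluorescence is read at ex 355/em 510 nm after subtracting the no-lysate blank, N = 6.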

H4 [12] = assay: Increase in alpha-secretase activity in human H4 cells expressing wild type betaAPP695 at 10 uM after 24 hrs by fluorescence method; assay type: cell-based; summary of the method: as §4
H4 [13] = assay: Induction of alpha-secretase-mediated reduction in amyloid beta secretion in human H4 cells expressing wild type betaAPP695 at 10 uM after 24 hrs […] relative to control; assay type: cell-based; design: scale not given: the % may be the effect or the level left; summary of the method: as §3
H4 [14] = assay: Induction of alpha-secretase-mediated reduction in amyloid beta secretion in human H4 cells expressing wild type betaAPP695 placed in lower chamber treated with […] compound placed in upper chamber containing human Caco-2 cells for 4 hrs measured 24 hrs after media treatment […]; assay type: cell-based; design: scale not given: the % may be the effect or the level left
Summary of the method: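 Caco-2 cells are seeded at 70000 per Transwell insert and grown 21 days to TEER >160 Ω/cm2. Drug at 40 μM with 20 μg/mL lucifer yellow goes in the apical chamber in serum-free medium. After 4 h, basal medium is checked for lucifer yellow and applied to H4βAPP695wt cells for 24 h. Secreted Aβ by ELISA is compared with direct 10 μM drug as % activity passing.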

Mus musculus = assay: Reduction in amyloid beta levels in transgenic C57BL/6 mouse brain at 100 mg/kg, iv after 6 hrs; assay type: functional; design: scale not given: the % may be the effect or the level left
Summary of the method: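 Two-month-old female APPswe/PSEN1dE9 C57BL/6 mice (20-25 g) under ketamine/xylazine receive retro-orbital iv injection of 2.5 mg in 150 μL (∼100-125 mg/kg) or vehicle. After 6 h, one hemisphere without cerebellum is homogenized in 5 M guanidine HCl/50 mM Tris pH 8.3. Total Aβ is measured by ELISA and normalized to brain protein by BCA.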

H4 [15] = assay: Cytotoxicity against human H4 cells expressing wild type betaAPP695 assessed as decrease in cell protein at 10 uM after 24 hrs; assay type: cell-based; design: scale not given: the % may be the effect or the level left; settings: h4, 24 h; summary of the method: as §3
H4 [16] = assay: Induction of alpha-secretase-mediated reduction in amyloid beta secretion in human H4 cells expressing wild type betaAPP695 at 30 uM after 24 hrs […] relative to control; assay type: cell-based; design: scale not given: the % may be the effect or the level left; summary of the method: as §3
H4 [17] = assay: Cytotoxicity against human H4 cells expressing wild type betaAPP695 assessed as decrease in cell protein at 30 uM after 24 hrs; assay type: cell-based; design: scale not given: the % may be the effect or the level left; settings: h4, 24 h; summary of the method: as §3
H4 [18] = assay: Cytotoxicity against human H4 cells expressing wild type betaAPP695 at 10 uM after 24 hrs by methylene blue staining; assay type: cell-based; settings: h4, 24 h
Summary of the method: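 Primary screen in H4βAPP695wt cells: drugs are delivered by the hanging drop method at an estimated 10-25 μM, and conditioned medium is collected at 24 h. Cytotoxicity is assessed by methylene blue staining of cells in the wells, with each compound run in a single well and hits rescreened in duplicate.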

SMILES | Activity (H4 [1]) [%] | Activity (H4 [2]) | Activity (H4 [3]) | Activity (H4 [4]) | Activity (H4 [5]) [%] | Activity (H4 [6]) | Activity (H4 [7]) | Activity (H4 [8]) | Activity (H4 [9]) | Activity (H4 [10]) [%] | Activity (H4 [11]) | Activity (H4 [12]) [%] | Activity (H4 [13]) [%] | Activity (H4 [14]) [%] | Activity (Mus musculus) [%] | Activity (H4 [15]) [%] | Activity (H4 [16]) [%] | Activity (H4 [17]) [%] | Activity (H4 [18])
O=C(NCCSCc1cccc(Cl)c1)c1c(Cl)cccc1Cl | 34.6 | Active | Active | Active | 50 | Active | inactive | Active | Active | 31 | inactive | 20 | 75.3 | 26.7 |  |  |  |  | 
Cc1cccc(CSCCNC(=O)c2c(Cl)cccc2Cl)c1 | 38.3 |  |  |  | 54 |  |  |  |  |  |  |  | 70.5 | 49.9 | 39.6 | 11.7 | 85.8 | 16.6 | 
O=C(NCCSCc1ccc(Cl)cc1)c1ccc(Cl)cc1Cl |  |  |  |  |  |  |  |  |  |  |  |  | 5.3 |  |  |  |  |  | Non-toxic
O=C(NCCSCc1cccc(I)c1)c1c(Cl)cccc1Cl | 40 |  |  |  | 47 |  |  |  |  |  |  |  | 84.4 | 1.1 |  | 9.2 | 88.3 | 19 | 
COc1cccc(CSCCNC(=O)c2c(Cl)cccc2Cl)c1OC | 1.9 |  |  |  | 3 |  |  |  |  |  |  |  | 57.8 | 26.5 |  | -0.1 | 72.8 | 8.7 | 
O=C(NCCSCc1ccccc1Cl)c1c(Cl)cccc1Cl | 48.8 |  |  |  | 65 |  |  |  |  |  |  |  | 75.6 | 31.6 |  | -0.5 | 80 | -11 | 
COc1cccc(CSCCNC(=O)c2c(Cl)cccc2Cl)c1 | 22.2 |  |  |  | 37 |  |  |  |  |  |  |  | 60.6 | 17.9 |  | 8.4 | 73.9 | 13.2 | 
O=C(NCCSCc1cccc(O)c1)c1c(Cl)cccc1Cl | 23.1 |  |  |  | 41 |  |  |  |  |  |  |  | 56.4 |  |  | 6.3 | 67.7 | 6.6 | 
O=C(NCCSCc1ccccc1)c1c(Cl)cccc1Cl | 27 |  |  |  | 52 |  |  |  |  |  |  |  | 51.6 | 31 |  | -1.1 | 58.6 | -0.7 | 
COc1cc(Cl)cc(CSCCNC(=O)c2c(Cl)cccc2Cl)c1 | 33.5 |  |  |  | 49 |  |  |  |  |  |  |  | 67.7 | 2.7 |  | 0.9 | 81 | 0.4 | 
